# From ChEMBL document CHEMBL1629684, “Effects of ravuconazole treatment on parasite load and immune response in dogs experimentally infected with Trypanosoma cruzi” (Antimicrob Agents Chemother, 2010)
# Calls of active or inactive are those of the source.
# Assays:
# Trypanosoma cruzi [1] = assay: Antimicrobial activity against Trypanosoma cruzi Berenice-78 infected in mongrel dog assessed as parasite level in blood of dog at 12 mg/kg, po BID started 12 to 22 days postinfection measured after 30 days by PCR analysis; type: functional
# Summary of the method: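 Mongrel dogs (4 months old, five per group) were inoculated with 2.0 × 10^3 Berenice-78 bloodstream trypomastigotes/kg and dosed orally at 12 mg/kg q12h for 90 days, beginning 12–22 days postinfection once parasitemia appeared. Blood was sampled 1 month after treatment. PCR used 2 μl blood DNA, 35 cycles with annealing at 30°C then 40°C, and polyacrylamide gel with silver staining.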
# [2] = Half life in human; type: ADME, organism-based; conditions: in vivo
# Canis familiaris [3] = assay: Immunostimulatory activity in mongrel dog infected with Trypanosoma cruzi Berenice-78 assessed as reduction in IL10 production in right atrium at 12 mg/kg, po BID after 180 days by semiquantitative RT-PCR; type: functional, organism-based; set-up: dose 12 mg/kg; conditions: Canis lupus familiaris, Cardiac atrium
# Summary of the method: (§1)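 Dogs were euthanized 6 months after the end of treatment. RNA was extracted from the right atrium with acid guanidinium thiocyanate-phenol-chloroform. One microgram was DNase treated and reverse transcribed with oligo(dT) for 1 h at 42°C. IFN-γ or IL-10 cDNA was amplified with 1.5 mM MgCl2: 94°C 5 min, n cycles of 94/57/72°C, final extension 72°C 6 min. Expression was scored semiquantitatively against infected untreated and noninfected dogs.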
# Trypanosoma cruzi [4] = assay: Antimicrobial activity against Trypanosoma cruzi Y infected in mongrel dog assessed as parasite level in blood of dog at 12 mg/kg, po BID started 12 to 22 days postinfection measured after 30 days by PCR analysis; type: functional
# Summary of the method: (§2)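 Blood PCR for T. cruzi on treated dogs (n = 5 per group) at 1 and 6 months posttreatment. Each reaction took 2 μl blood DNA template in Tris-HCl pH 9.0, 75 mM KCl, 3.5 mM MgCl2 and 0.2 mM dNTPs. Cycling was 95°C 5 min, then 2 cycles annealing at 30°C, 33 cycles at 40°C, and 72°C 5 min. Products were run on 6% polyacrylamide and silver stained. Reported as rate of positive animals.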
# Canis familiaris [5] = assay: Immunostimulatory activity in mongrel dog infected with Trypanosoma cruzi Berenice-78 assessed as production of antibody IgG2 at 7 mg/kg, po BID for 90 days measured up to 30 days by ELISA; type: functional, organism-based; set-up: dose 7 mg/kg; conditions: Canis lupus familiaris
# Summary of the method: (§3)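 Serum was taken before inoculation and then monthly until 6 months posttreatment, and stored at −80°C. ELISA plates were coated with alkaline extract of Y-strain parasites grown to exponential phase in LIT medium. Bound total IgG or IgG2 was detected with peroxidase-labeled anti-dog conjugates and read at 490 nm. Cutoff was the mean absorbance of 10 uninfected dogs plus 2 SD.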
# Trypanosoma cruzi [6] = assay: Antimicrobial activity against Trypanosoma cruzi Berenice-78 infected in mongrel dog assessed as suppression of microbial proliferation at 12 mg/kg, po BID started 12 to 22 days postinfection measured after 1 day; type: functional, organism-based; set-up: dose 12 mg/kg
# Summary of the method: (§4)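 Mongrel dogs, 4 months old, dewormed and vaccinated, were inoculated with 2.0 × 10^3 bloodstream trypomastigotes/kg. Oral b.i.d. (q12h) dosing began 12 to 22 days postinfection, once parasitemia appeared. Dosing ran 90 days at 12 mg/kg and 60 days at 7 mg/kg, with 5 dogs per group. Parasitemia was read by fresh-blood examination of marginal ear vein blood from day 10 of infection until parasites were undetectable.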
# Trypanosoma cruzi [7] = assay: Antitrypanosomal activity against Trypanosoma cruzi Y infected in mongrel dog assessed as reduction in parasite-induced intrafascicular collagen deposition at 7 mg/kg, po BID after 180 days […]; type: functional, organism-based; set-up: dose 7 mg/kg
# [8] = Half life in mongrel dog; type: ADME, organism-based, Canis lupus familiaris; conditions: in vivo
# Trypanosoma cruzi [9] = assay: Antimicrobial activity against Trypanosoma cruzi Y infected in mongrel dog assessed as survival of dog at 7 mg/kg, po BID started 12 to 22 days postinfection measured after 1 day; type: functional
# Summary of the method: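 Four-month-old mongrel dogs (five per group) received 2.0 × 10^3 Y or Berenice-78 bloodstream trypomastigotes/kg. Oral dosing began 12–22 days postinfection, when parasitemia was detected by fresh blood examination: 12 mg/kg q12h for 90 days, or 7 mg/kg q12h for 60 days. Ear-vein blood was checked from day 10. Mortality was expressed as the cumulative percentage of dead animals.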
# Trypanosoma cruzi [10] = assay: Antimicrobial activity against Trypanosoma cruzi Berenice-78 infected in mongrel dog assessed as suppression of microbial proliferation at 7 mg/kg, po BID started 12 to 22 days postinfection measured after 1 day; type: functional, organism-based; set-up: dose 7 mg/kg; summary of the method: as §4
# Trypanosoma cruzi [11] = assay: Antimicrobial activity against Trypanosoma cruzi Berenice-78 infected in mongrel dog assessed as parasite level in blood of dog at 12 mg/kg, po BID started 12 to 22 days postinfection measured after 6 months by PCR analysis; type: functional; summary of the method: as §2
# Canis familiaris [12] = assay: Immunostimulatory activity in mongrel dog infected with Trypanosoma cruzi Berenice-78 assessed as reduction in IL10 production in right atrium at 7 mg/kg, po BID after 180 days by semiquantitative RT-PCR; type: functional, organism-based; set-up: dose 7 mg/kg; conditions: Canis lupus familiaris, Cardiac atrium; summary of the method: as §1
# Trypanosoma cruzi [13] = assay: Antimicrobial activity against Trypanosoma cruzi Y infected in mongrel dog assessed as parasite level in blood of dog at 7 mg/kg, po BID started 12 to 22 days postinfection measured after 30 days by PCR analysis; type: functional; summary of the method: as §2
# [14] = Half life in mouse; type: ADME, organism-based; conditions: in vivo
# Canis familiaris [15] = assay: Toxicity in mongrel dog infected with Trypanosoma cruzi Berenice-78 assessed as weight loss at 7 mg/kg, po BID for 90 days started 12 to 22 days postinfection measured after 6 months; type: organism-based, Canis lupus familiaris; set-up: dose 7 mg/kg, route oral; conditions: in vivo, 4383 h
# Summary of the method: (§5)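 Body weight gain, in kg, was recorded for infected dogs 1 day and 6 months after the end of oral b.i.d. treatment. Treated animals were compared with infected untreated and noninfected control groups.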
# Canis familiaris [16] = assay: Toxicity in mongrel dog infected with Trypanosoma cruzi Y assessed as weight loss at 12 mg/kg, po BID for 90 days started 12 to 22 days postinfection measured after 1 day; type: organism-based, Canis lupus familiaris; set-up: dose 12 mg/kg, route oral; conditions: in vivo, 24 h; summary of the method: as §5
# Canis familiaris [17] = assay: Toxicity in mongrel dog infected with Trypanosoma cruzi Y assessed as weight loss at po BID for 90 days started 12 to 22 days postinfection measured after 1 day; conditions: in vivo, 24 h
# Canis familiaris [18] = assay: Immunostimulatory activity in mongrel dog infected with Trypanosoma cruzi Berenice-78 assessed as reduction in INFgamma production in right atrium at 7 mg/kg, po BID after 180 days by semiquantitative RT-PCR; type: functional, organism-based; set-up: dose 7 mg/kg; conditions: Canis lupus familiaris, Cardiac atrium; summary of the method: as §1
# Canis familiaris [19] = assay: Immunostimulatory activity in mongrel dog infected with Trypanosoma cruzi Berenice-78 assessed as reduction in INFgamma production in right atrium at 12 mg/kg, po BID after 180 days by semiquantitative RT-PCR; type: functional, organism-based; set-up: dose 12 mg/kg; conditions: Canis lupus familiaris, Cardiac atrium; summary of the method: as §1
# Canis familiaris [20] = assay: Immunostimulatory activity in mongrel dog infected with Trypanosoma cruzi Berenice-78 assessed as production of antibody IgG at 12 mg/kg, po BID for 90 days measured up to 30 days by ELISA; type: functional, organism-based; set-up: dose 12 mg/kg; conditions: Canis lupus familiaris; summary of the method: as §3
# [21] = Half life in po dosed human; type: ADME, organism-based; conditions: in vivo
# Trypanosoma cruzi [22] = assay: Antimicrobial activity against Trypanosoma cruzi Berenice-78 infected in mongrel dog assessed as parasite level in blood of dog at 7 mg/kg, po BID started 12 to 22 days postinfection measured after 30 days by PCR analysis; type: functional; summary of the method: as §2
# Canis familiaris [23] = assay: Toxicity in mongrel dog infected with Trypanosoma cruzi Berenice-78 assessed as weight loss at 12 mg/kg, po BID for 90 days started 12 to 22 days postinfection measured after 6 months; type: organism-based, Canis lupus familiaris; set-up: dose 12 mg/kg, route oral; conditions: in vivo, 4383 h; summary of the method: as §5
structure (smiles),measurement,setting,value
C[C@@H](c1nc(-c2ccc(C#N)cc2)cs1)[C@](O)(Cn1cncn1)c1ccc(F)cc1F [RAVUCONAZOLE],Activity,Trypanosoma cruzi [1],100%
same,half-life,[2],96 h
same,Activity,Canis familiaris [3],Active
same,Activity,Trypanosoma cruzi [4],80%
same,Activity,Canis familiaris [5],Active
same,Activity,Trypanosoma cruzi [6],Non-toxic
same,Activity,Trypanosoma cruzi [7],Active
same,half-life,[8],8.8 h
same,Activity,Trypanosoma cruzi [9],100%
same,Activity,Trypanosoma cruzi [10],Non-toxic
same,Activity,Trypanosoma cruzi [11],80%
same,Activity,Canis familiaris [12],Active
same,Activity,Trypanosoma cruzi [13],40%
same,half-life,[14],4.5 h
same,Activity,Canis familiaris [15],Non-toxic
same,Activity,Canis familiaris [16],Non-toxic
same,Activity,Canis familiaris [17],Non-toxic
same,Activity,Canis familiaris [18],Active
same,Activity,Canis familiaris [19],Active
same,Activity,Canis familiaris [20],Active
same,half-life,[21],≥ 120 h
same,Activity,Trypanosoma cruzi [22],60%
same,Activity,Canis familiaris [23],Non-toxic
